This is an account of results in ChEMBL document CHEMBL5252546, “Salutaxel, a Conjugate of Docetaxel and a Muramyl Dipeptide (MDP) Analogue, Acts as Multifunctional Prodrug That Inhibits Tumor Growth and Metastasis” (J Med Chem, 2018).

Broadly, the half-life is how long it takes for the measured level to halve. For orientation: clearance means a measure of how efficiently the substance is removed, as volume per time. The AUC(0-inf) is the area under the concentration-time curve extrapolated to infinity. Usually Tmax stands for the time at which the peak concentration occurs. In general, Cmax refers to the peak of the concentration-time curve. Usually AUC(0-t) stands for the area under the concentration-time curve up to a stated or last time point. As usually defined, the IC50 is the concentration that gives 50% inhibition.

Data set [1] concerns 4T1. In words: Antitumor activity against mouse 4T1 cells implanted in BALB/c mouse assessed as decrease in spleen MMP2 expression level at 5.7 mg/kg,iv administrated once per week for 4 weeks in presence of compound 5b by western blot assay. Type of data set: functional, organism-based. In outline:
(§1)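 4T1 cells injected into mammary fat pads of BALB/c mice. Saline vehicle or test article given iv once weekly for 4 weeks. Spleen, lung and tumor lysates immunoblotted for MMP2/MMP9 with β-actin as loading control. Bands averaged over five mice per group, representative of two independent experiments.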
Background: In western blotting, separated proteins are transferred to a membrane and probed.

The nature of data set [2]: Half life in mouse plasma implanted with mouse 4T1 cells at 5.7 mg/kg,iv measured upto 72 hrs. The class given is ADME, organism-based.
Data set [3] deals with 4T1. In words: Antitumor activity against mouse 4T1 cells implanted in BALB/c mouse assessed as decrease in tumor MMP9 expression level at 5.7 mg/kg,iv administrated once per week for 4 weeks in presence of MDA-205 by western blot assay. The class given is functional, organism-based. In outline: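 Tumour-bearing BALB/c mice (4T1 cells into mammary fat pad) given iv saline vehicle or test agents once weekly for 4 weeks. Tumours excised and probed by western blot for MMP9, MMP2 and NOD1, β-actin as loading control. Bands averaged over five mice per group; representative of two independent experiments.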

The nature of data set [4]: Drug concentration in plasma of rat at 2.28 mg/kg,iv measured upto 24 hrs. The class given is ADME, organism-based. To be noted: in vivo. In outline:
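Taxane given as a single intravenous dose: 2.28 mg/kg to rats by injection and 1.14 mg/kg to Beagle dogs by infusion. Plasma concentrations were then measured.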

The test system of data set [5] is 4T1. In words: Antitumor activity against mouse 4T1 cells implanted in BALB/c mouse assessed as decrease in lung MMP2 expression level at 5.7 mg/kg,iv administrated once per week for 4 weeks in presence of compound 5b by western blot assay. Type of data set: functional, organism-based. The essentials: as §1
Data set [6] relates to 4T1. In words: Antitumor activity against mouse 4T1 cells implanted in BALB/c mouse assessed as decrease in S100A8 mRNA expression in lung at 20 mg/kg,iv administrated qd for 2 days by qRT-PCR analysis. The class given is functional, organism-based. To be noted: time 2.0 day. In outline:
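Day 19 after 4T1 implantation, mice randomised into five groups; iv vehicle or 20 mg/kg plus ip C12-iE-DAP (50 μg/mouse) and MDP (100 μg/mouse) once daily for 2 days; killed after 48 h; lung mRNA for MMP8, MMP9, PROK2, S100A8, S100A9 and IL-1β by qPCR; mean ± SEM.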
For orientation: Real-time PCR tracks product formation cycle by cycle.

The nature of data set [7]: Clearance in female rat at 2 mg/kg,iv measured upto 24 hrs. The class given is ADME, organism-based. To be noted: in vivo. The essentials: (§2)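 Rats were given a single iv injection at 2, 4 or 8 mg/kg. Plasma parent drug and released docetaxel were followed over time. Cmax, Tmax, AUC, MRT, t1/2, CL and Vss were reported for males, females and all animals combined.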

Data set [8] is described as follows: Half life in Beagle dog at 1 mg/kg,iv measured upto 24 hrs. To be noted: in vivo. The class given is ADME, organism-based, Canis lupus familiaris.
Data set [9] in a line: AUC (0-infinity) in female rat at 2 mg/kg,iv measured upto 24 hrs. On the set-up: time < 24 hrs, dose 2 mg/kg, route iv. To be noted: in vivo. Type of data set: ADME, organism-based. The essentials:
(§3)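 Single iv dose: rats 2, 4 or 8 mg/kg by intravenous injection; Beagle dogs 1, 2 or 4 mg/kg by intravenous infusion. Plasma concentration–time data were analysed by sex and pooled. Reported parameters: Cmax, Tmax, AUC0−t, AUC0−∞, MRT0−∞, t1/2, CL, Vss, given as mean ± SD.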

Data set [10] in a line: Clearance in male rat at 2 mg/kg,iv measured upto 24 hrs. The class given is ADME, organism-based. To be noted: in vivo. In outline:
as §2

The target of data set [11] is Cytochrome P450 2C19 (Homo sapiens, UniProt P33261). In words: Inhibition of CYP2C19 in human liver microsomes using probe substrate at 0.1 to 100 uM in presence of NADPH. The class given is ADME, Microsome. To be noted: dose 0.1-100 µM. For orientation: Liver microsomes are a subcellular fraction often used to study metabolism.
Chain of Cytochrome P450 2C19 (P33261 whole entry): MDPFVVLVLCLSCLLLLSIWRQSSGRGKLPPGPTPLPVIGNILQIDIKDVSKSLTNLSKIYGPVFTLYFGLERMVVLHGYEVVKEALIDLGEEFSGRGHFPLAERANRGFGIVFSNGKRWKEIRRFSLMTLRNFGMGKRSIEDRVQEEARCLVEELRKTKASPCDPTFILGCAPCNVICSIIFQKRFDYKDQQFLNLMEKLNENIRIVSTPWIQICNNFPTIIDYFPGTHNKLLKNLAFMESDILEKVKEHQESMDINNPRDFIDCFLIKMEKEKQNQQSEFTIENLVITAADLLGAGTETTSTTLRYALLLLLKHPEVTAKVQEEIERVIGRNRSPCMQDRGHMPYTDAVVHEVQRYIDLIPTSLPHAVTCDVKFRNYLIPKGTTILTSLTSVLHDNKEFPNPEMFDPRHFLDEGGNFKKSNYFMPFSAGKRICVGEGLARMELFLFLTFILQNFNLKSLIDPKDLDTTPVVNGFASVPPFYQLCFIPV
The nature of data set [12]: Volume of distribution at steady state in Beagle dog at 4 mg/kg,iv measured upto 24 hrs. Type of data set: ADME, organism-based, Canis lupus familiaris. To be noted: in vivo, read-out: Vdss.
Data set [13] can be described thus: Clearance in female Beagle dog at 1 mg/kg,iv measured upto 24 hrs. The class given is ADME, organism-based, Canis lupus familiaris. Conditions: in vivo. The essentials: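 Beagle dogs were given a single iv infusion at 1, 2 or 4 mg/kg. Plasma parent drug and released docetaxel were followed over time. Cmax, Tmax, AUC, MRT, t1/2, CL and Vss were reported by sex and for all dogs combined.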

The nature of data set [14]: Half life in Beagle dog at 2 mg/kg,iv measured upto 24 hrs. Type of data set: ADME, organism-based, Canis lupus familiaris. To be noted: in vivo.
Data set [15] is described as follows: Tmax in rat at 8 mg/kg,iv measured upto 24 hrs. Type of data set: ADME, organism-based. To be noted: in vivo.
Data set [16] can be described thus: Toxicity in BALB/c mouse xenografted with human HCT-116 cells assessed as body weight loss at 10 mg/kg,iv administrated once per week for 3 weeks. The class given is organism-based. Conditions: in vivo, 504 h.
The nature of data set [17]: Tmax in male Beagle dog at 1 mg/kg,iv measured upto 24 hrs. Type of data set: ADME, organism-based, Canis lupus familiaris. Conditions: in vivo.
Data set [18] in a line: Cmax in female rat at 4 mg/kg,iv measured upto 24 hrs. Type of data set: ADME, organism-based. Also noted: time < 24 hrs, dose 4 mg/kg, route iv. Conditions: in vivo. In outline: as §2
A short description of data set [19]: Stability in rat plasma assessed as compound remaining at 40 uM incubated for 6 hrs. Type of data set: ADME, cell-free.
Data set [20] is described as follows: Drug metabolism in monkey hepatocytes assessed as MDA-205 metabolite formation at 20 uM incubated for 180 mins. Type of data set: ADME, cell-based, Macaca mulatta, Hepatocyte. To be noted: rhesus monkey, 3 h.
A short description of data set [21]: Stability in mouse hepatocyte assessed as compound remaining at 3 uM incubated upto 120 mins. Type of data set: ADME, cell-based. Conditions: hepatocytes, 2 h.
The nature of data set [22]: AUC (0-t) in Beagle dog at 2 mg/kg,iv measured upto 24 hrs. On the set-up: time < 24 hrs, dose 2 mg/kg, route iv. To be noted: in vivo. The class given is ADME, organism-based, Canis lupus familiaris. In outline: as §3
A short description of data set [23]: Cmax in mouse plasma implanted with mouse 4T1 cells at 10 mg/kg,iv measured upto 72 hrs. Also noted: dose 10 mg/kg, time < 72 hrs, route iv. The class given is ADME, organism-based. In outline:
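BALB/c mice carried 4T1 cells implanted in the mammary fat pad and received a single iv dose of 10 mg/kg. Parent drug and released docetaxel were assayed in plasma and tumor tissue up to 72 h. Parameters came from noncompartmental analysis, n = 6, mean ± SD.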

Data set [24] has as its system NCI-H1975. In words: Antitumor activity against human NCI-H1975 cells xenografted with BALB/c mouse assessed as inhibition of tumor growth at 10 mg/kg,iv administrated once per week for 3 weeks. Type of data set: functional, organism-based. In outline: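 BALB/c nu/nu mice given subcutaneous human tumour cells in the right flank; dosing began at about 100–120 mm3 mean volume; iv once weekly for 3 weeks, with equimolar parent drug as positive control; tumour volume and weight measured; n = 8, mean ± SEM, ANOVA and Student's t test.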

Data set [25] in a line: Tmax in male Beagle dog at 4 mg/kg,iv measured upto 24 hrs. Conditions: in vivo. Type of data set: ADME, organism-based, Canis lupus familiaris.
For data set [26], the system named is 4T1. In words: Antitumor activity against mouse 4T1 cells implanted in BALB/c mouse assessed as decrease in serum TIMP-1 level at 10 mg/kg,iv administrated once per week for 4 weeks by ELISA. Type of data set: functional, organism-based. The essentials: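 4T1 fat-pad model in BALB/c mice, iv 5–20 mg/kg once weekly for 4 weeks, with vehicle and naive groups; serum MMP9, TIMP-1, IL-6 and S100A9 measured by mouse ELISA kits.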

Data set [27] is described as follows: Chronic toxicity in female Beagle dog at 3 to 18 mg/kg,iv administered once per week for 30 days. Type of data set: organism-based, Canis lupus familiaris. To be noted: in vivo, 720 h, dose 3-18 mg/kg, time 30 day. The essentials: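 Long-term toxicity: rats given iv 2, 4 or 8 mg/kg and dogs 3, 6 or 18 mg/kg once weekly over 30 days; toxicokinetics recorded; highest non-severely toxic dose determined by sex.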

The target in data set [28] is Cytochrome P450 2C9 (Homo sapiens, UniProt P11712). In words: Inhibition of CYP2C9 in human liver microsomes using probe substrate at 0.1 to 100 uM in presence of NADPH. Type of data set: ADME, Microsome. Conditions: dose 0.1-100 µM.
Chain of Cytochrome P450 2C9 (P11712 whole entry): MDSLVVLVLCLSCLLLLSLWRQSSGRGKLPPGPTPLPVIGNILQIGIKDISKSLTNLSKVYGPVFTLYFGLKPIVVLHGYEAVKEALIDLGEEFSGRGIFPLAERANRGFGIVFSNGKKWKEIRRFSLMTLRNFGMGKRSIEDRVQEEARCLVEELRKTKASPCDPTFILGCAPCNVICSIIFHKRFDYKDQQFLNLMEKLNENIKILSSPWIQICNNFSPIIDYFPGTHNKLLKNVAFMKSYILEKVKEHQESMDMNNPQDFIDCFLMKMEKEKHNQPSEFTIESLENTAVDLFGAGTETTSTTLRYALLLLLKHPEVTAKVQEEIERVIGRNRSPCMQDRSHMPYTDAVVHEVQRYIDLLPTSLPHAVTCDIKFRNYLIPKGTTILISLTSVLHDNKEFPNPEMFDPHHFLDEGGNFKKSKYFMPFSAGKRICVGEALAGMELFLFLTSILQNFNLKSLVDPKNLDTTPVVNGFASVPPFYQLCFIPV
Data set [29] relates to A549. In words: Antiproliferative activity against human A549 cells assessed inhibition of cell growth incubated for 72 hrs by SRB assay. Type of data set: functional, cell-based. To be noted: A549, 72 h.

Structures are written as SMILES. Active and inactive are the calls of the source. No cut-off for these calls is given here.

`CC(=O)O[C@@]12CO[C@@H]1C[C@H](O)[C@@]1(C)C(=O)[C@H](O)C3=C(C)[C@@H](OC(=O)[C@H](O)[C@@H](NC(=O)OC(C)(C)C)c4ccccc4)C[C@@](O)([C@@H](OC(=O)c4ccccc4)[C@H]21)C3(C)C` [DOCETAXEL ANHYDROUS]: the outcome in data set [1], in data set [3] and in data set [5] was inactive. In addition, the half-life in [2] was 217 min. Besides, in [4], the Drug uptake is on record as 45%.
Turning to `CC(=O)O[C@@]12CO[C@@H]1C[C@H](O)[C@@]1(C)C(=O)[C@H](O)C3=C(C)[C@@H](OC(=O)[C@H](OC(=O)CCC(=O)NCCCC[C@H](NC(=O)CC[C@@H](NC(=O)[C@H](C)NC(=O)/C=C/c4ccc(F)cc4Cl)C(N)=O)C(=O)O)[C@@H](NC(=O)OC(C)(C)C)c4ccccc4)C[C@@](O)([C@@H](OC(=O)c4ccccc4)[C@H]21)C3(C)C`, the outcome in [6] and in data set [26] was Active. Also, the clearance is 7.73 mL/min/kg in [7], 5.58 mL/min/kg in [10] and 11.2 mL/min/kg in [13]. Further, the half-life was 21.3 min in data set [8] and 30.5 min in data set [14]. In addition, in data set [9], the total exposure AUC(0-inf) is 4330 ng·h/mL. For the same compound, the “inhibition (INH)” value in [11] and in [28] was “Not Active” each time. Also, the Vd in data set [12] is 0.08 L/kg. In addition, the Tmax was determined as 4.98 min in data set [15], 30 min in [17] and 30 min in data set [25]. Moreover, the Activity entry in data set [16] and in data set [27] was “Non-Toxic” throughout. Further, the highest concentration (Cmax) turned out to be 30500 ng/mL in data set [18] and 14.7 µM in [23]. The Stability result in data set [19] and in [21] was “Stable” each time. For the same compound, the Drug metabolism result in [20] is reported as “Metabolite_Detected”. For the same compound, the AUC(0-t) at 24 h in data set [22] came out at 5900 ng·h/mL. Also, the inhibition result in [24] was “Active”. Also, in data set [29], the concentration for half-maximal inhibition (IC50) was found to be 0.0163 µM.
